{"data": "Measurements pooled from the literature", "target": "Death-associated protein kinase 3 (DAPK3, Homo sapiens, UniProt O43293)"}
{"SMILES": "O=C(NCC1CCOCC1)c1n[nH]cc1NC(=O)c1c(F)cccc1F", "observed": "binding", "technique": "competition with immobilised ligand", "tested at": "1 µM", "remaining binding [%]": 94}
{"SMILES": "O=C1NC(c2ccccn2)Sc2ccccc21 (stereo not shown)", "observed": "cell-free assay", "technique": "competition with immobilised ligand", "tested at": "1 µM", "remaining binding [%]": 0}
{"SMILES": "COc1ncc2cc3ccccc3nc2c1C#N", "observed": "cell-free assay", "technique": "competition with immobilised ligand", "tested at": "5 µM", "remaining binding [%]": 98}
{"SMILES": "c1cncc(-c2cccc(Nc3nccc(NC4CCCCC4)n3)c2)c1", "observed": "binding", "technique": "competition with immobilised ligand", "tested at": "10 µM", "remaining binding [%]": 85}
{"SMILES": "Cc1c(NC(=O)c2cc(C(N)=O)nc3cc(F)ccc23)c(C(F)(F)F)nn1Cc1ccc(C#N)cc1", "observed": "cell-free assay", "technique": "competition with immobilised ligand", "tested at": "1 µM", "remaining binding [%]": 89}
{"SMILES": "O=C(NCCCN1CCOCC1)c1ccc(Nc2nccc(-c3cc4ccccc4s3)n2)cc1", "observed": "binding", "technique": "competition with immobilised ligand", "tested at": "1 µM", "remaining binding [%]": 9.7}
{"SMILES": "CN(C)c1ncnc(-c2ccc3nc(Nc4cc(CN5CCN(C(=O)CC(F)(F)F)CC5)ccn4)[nH]c3c2)c1Cl", "observed": "cell-free assay", "technique": "competition with immobilised ligand", "tested at": "1 µM", "remaining binding [%]": 99}
{"SMILES": "CCN1CCN(Cc2ccc(C(=O)Nc3ccc(C)c(Oc4ccc5c(c4)CC(=O)N5)c3)cc2C(F)(F)F)CC1", "observed": "binding", "technique": "competition with immobilised ligand", "tested at": "1 µM", "remaining binding [%]": 100}
{"SMILES": "N[C@@H]1CCN(c2nccc(-c3cnn4ncccc34)n2)C1", "observed": "binding", "tested at": "1 µM", "remaining binding [%]": 99}
{"SMILES": "CNC(=O)[C@@H]1CC[C@@H](n2c(-c3ccc4cnccc4c3)nc3ccc(C(=O)NCc4cccc(C(N)=O)c4)cc32)C1", "observed": "binding", "technique": "competition with immobilised ligand", "tested at": "1 µM", "remaining binding [%]": 100}
{"SMILES": "c1cnn2ncc(-c3ccnc(N4CCC45COC5)n3)c2c1", "observed": "binding", "tested at": "1 µM", "remaining binding [%]": 73}
{"SMILES": "CC(C)(O)c1cncc(-c2nc3ccc(F)cc3n2C2CC2)c1", "observed": "cell-free assay", "technique": "competition with immobilised ligand", "tested at": "1 µM", "remaining binding [%]": 100}
{"SMILES": "C[C@@H]1CCN(c2nccc(-c3cnn4ncccc34)n2)C1", "observed": "binding", "tested at": "1 µM", "remaining binding [%]": 69}
{"SMILES": "COc1cnc(Nc2cccc(S(N)(=O)=O)c2)nc1N1CCN(c2ccccc2)CC1", "observed": "binding", "technique": "competition with immobilised ligand", "tested at": "1 µM", "remaining binding [%]": 76}
{"SMILES": "Cc1cnn2ncc(-c3ccnc(N(C)C)n3)c2c1", "observed": "binding", "tested at": "1 µM", "remaining binding [%]": 84}
{"SMILES": "O=C(c1ccc(Nc2ncc(Cl)c(-c3ccc(Cl)s3)n2)cc1)N1CCC(N2CCCC2)CC1", "observed": "binding", "technique": "competition with immobilised ligand", "tested at": "1 µM", "remaining binding [%]": 14}
{"SMILES": "Nc1c(C(=O)NCc2ccc(C(=O)NCCCC3CCCCC3)cc2)cnn1-c1ccccc1", "observed": "cell-free assay", "technique": "competition with immobilised ligand", "tested at": "0.1 µM", "remaining binding [%]": 100}
{"SMILES": "O=C(c1ccc(Nc2nccc(-c3cc4ccccc4s3)n2)cc1)N1CCC(N2CCCC2)CC1", "observed": "binding", "technique": "competition with immobilised ligand", "tested at": "1 µM", "remaining binding [%]": 11}
{"SMILES": "CC1CCCN1c1nccc(-c2cnn3ncccc23)n1 (stereo not shown)", "observed": "binding", "tested at": "1 µM", "remaining binding [%]": 89}
{"SMILES": "CS(=O)(=O)N1CCCC(NC(=O)[C@H](CCC2CCCCC2)NC(=O)c2ccc(CNC(=O)c3cnc4ccccn34)cc2)C1 (stereo partly shown)", "observed": "cell-free assay", "technique": "competition with immobilised ligand", "tested at": "0.1 µM", "remaining binding [%]": 90}
{"SMILES": "COc1ccnn2ncc(-c3ccnc(N(C)C)n3)c12", "observed": "binding", "tested at": "1 µM", "remaining binding [%]": 72}
{"SMILES": "CNC(=O)Nc1ccc2c(c1)CC[C@@]21OC(=O)N(CC(=O)N(Cc2ccc(F)cc2)[C@@H](C)C(F)(F)F)C1=O", "observed": "cell-free assay", "technique": "competition with immobilised ligand", "tested at": "1 µM", "remaining binding [%]": 86}
